Assays:
[1] = test system: Class I HDAC; test: HDAC activity assay, class I substrate, bovine heart tissue lysate; type: biochemical; conditions: 2 hours treatment
Summary of the method: (§1)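 Bovine heart lysate prepared in PBS pH 7.4 with 0.5% Triton X-100, 300 mM NaCl and protease/phosphatase inhibitors, then clarified; 30 µg protein/well in PBS. Test compound at semi-log increasing concentrations for 2 h, then class-specific AMC-acyl-lysine substrate (1 mM DMSO stock) for 2 h at 37 °C.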

[2] = target: recombinant HDAC1 (Homo sapiens, UniProt Q13547); test: Recombinant HDAC activity assay; type: biochemical; conditions: 2 h, read-out: % HDAC activity, Class I HDACs, 1
[3] = target: recombinant HDAC2 (Homo sapiens, UniProt Q92769); test: Recombinant HDAC activity assay; type: biochemical; conditions: 2 h, read-out: % HDAC activity, Class I HDACs, 2
[4] = target: recombinant HDAC3 (Homo sapiens, UniProt O15379); test: Recombinant HDAC activity assay; type: biochemical; conditions: 2 h, read-out: % HDAC activity, Class I HDACs, 3
[5] = target: T1, recombinant HDAC8 (Homo sapiens, UniProt Q9BY41); test: Recombinant HDAC activity assay; type: biochemical; conditions: 2 h, read-out: % HDAC activity, Class I HDACs, 8
T1 sequence (Q9BY41 1-377): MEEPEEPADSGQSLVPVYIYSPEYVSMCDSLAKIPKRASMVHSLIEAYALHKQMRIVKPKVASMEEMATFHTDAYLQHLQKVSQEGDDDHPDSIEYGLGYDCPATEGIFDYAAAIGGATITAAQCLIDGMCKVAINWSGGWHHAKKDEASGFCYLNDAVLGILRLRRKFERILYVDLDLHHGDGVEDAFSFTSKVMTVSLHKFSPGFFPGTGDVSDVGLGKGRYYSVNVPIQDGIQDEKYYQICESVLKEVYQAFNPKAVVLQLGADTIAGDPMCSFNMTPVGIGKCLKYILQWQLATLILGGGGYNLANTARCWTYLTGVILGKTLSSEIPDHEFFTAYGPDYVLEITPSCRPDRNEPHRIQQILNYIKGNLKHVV

[6] = target: T2, recombinant HDAC7 (Homo sapiens, UniProt Q8WUI4); test: Recombinant HDAC activity assay; type: biochemical; conditions: recombinant protein incubated with 50 µM compound, 2 hrs
T2 sequence (Q8WUI4 1-952): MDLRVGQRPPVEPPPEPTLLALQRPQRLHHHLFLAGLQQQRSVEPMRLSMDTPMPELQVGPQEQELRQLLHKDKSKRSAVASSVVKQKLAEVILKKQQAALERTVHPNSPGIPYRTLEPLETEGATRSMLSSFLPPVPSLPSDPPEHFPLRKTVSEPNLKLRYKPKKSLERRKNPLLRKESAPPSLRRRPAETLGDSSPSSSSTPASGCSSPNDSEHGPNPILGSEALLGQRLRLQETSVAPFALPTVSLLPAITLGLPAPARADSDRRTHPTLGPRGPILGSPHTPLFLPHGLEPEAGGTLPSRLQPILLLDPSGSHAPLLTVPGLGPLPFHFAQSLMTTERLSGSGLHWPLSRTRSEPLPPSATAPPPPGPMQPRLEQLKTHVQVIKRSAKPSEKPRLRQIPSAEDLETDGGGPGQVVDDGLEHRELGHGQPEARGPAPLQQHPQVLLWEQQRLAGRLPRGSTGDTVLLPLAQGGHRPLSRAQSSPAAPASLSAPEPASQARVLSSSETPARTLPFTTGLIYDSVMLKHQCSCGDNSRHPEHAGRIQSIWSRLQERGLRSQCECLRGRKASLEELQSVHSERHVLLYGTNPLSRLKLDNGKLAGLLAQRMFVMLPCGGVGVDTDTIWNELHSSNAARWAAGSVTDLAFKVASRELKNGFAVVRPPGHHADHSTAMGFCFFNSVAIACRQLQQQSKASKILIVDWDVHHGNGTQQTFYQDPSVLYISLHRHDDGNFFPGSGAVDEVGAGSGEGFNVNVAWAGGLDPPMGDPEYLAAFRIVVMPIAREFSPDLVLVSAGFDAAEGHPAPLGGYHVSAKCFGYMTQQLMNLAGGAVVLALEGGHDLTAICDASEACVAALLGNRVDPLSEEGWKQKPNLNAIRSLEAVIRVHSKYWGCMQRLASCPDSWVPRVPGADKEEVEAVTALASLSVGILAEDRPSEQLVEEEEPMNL

[7] = target: recombinant HDAC5 (Homo sapiens, UniProt Q9UQL6); test: Recombinant HDAC activity assay; type: biochemical; conditions: 2 h, read-out: % HDAC activity, Class IIa HDACs, 5
[8] = target: recombinant HDAC9 (Homo sapiens, UniProt Q9UKV0); test: Recombinant HDAC activity assay; type: biochemical; conditions: 2 h, read-out: % HDAC activity, Class IIa HDACs, 9
[9] = target: T3, recombinant HDAC10 (Homo sapiens, UniProt Q969S8); test: Recombinant HDAC activity assay; type: biochemical; conditions: 2 h, read-out: % HDAC activity, Class IIb HDACs, 10
T3 sequence (Q969S8 1-669): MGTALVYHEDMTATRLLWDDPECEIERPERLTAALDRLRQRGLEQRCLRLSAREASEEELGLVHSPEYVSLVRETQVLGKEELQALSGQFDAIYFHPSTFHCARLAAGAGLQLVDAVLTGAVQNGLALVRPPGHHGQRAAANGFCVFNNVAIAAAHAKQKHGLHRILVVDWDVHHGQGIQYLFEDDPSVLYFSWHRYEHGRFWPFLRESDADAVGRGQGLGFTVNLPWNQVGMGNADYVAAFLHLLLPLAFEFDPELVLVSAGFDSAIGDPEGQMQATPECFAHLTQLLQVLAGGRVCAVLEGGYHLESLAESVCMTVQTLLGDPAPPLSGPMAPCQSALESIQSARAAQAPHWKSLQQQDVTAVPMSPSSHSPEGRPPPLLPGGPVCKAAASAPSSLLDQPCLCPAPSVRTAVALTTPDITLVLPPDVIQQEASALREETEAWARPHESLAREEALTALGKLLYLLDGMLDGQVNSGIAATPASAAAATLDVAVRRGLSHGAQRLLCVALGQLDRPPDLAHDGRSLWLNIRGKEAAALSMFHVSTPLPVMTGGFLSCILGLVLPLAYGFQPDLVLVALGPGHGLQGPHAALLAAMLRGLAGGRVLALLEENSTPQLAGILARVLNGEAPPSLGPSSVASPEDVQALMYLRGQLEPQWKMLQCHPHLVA

[10] = test system: HDAC activity in bovine cardiac tissue; test: Natural product library screen with class-selective HDAC substrates; type: biochemical; conditions: 2 hours treatment
Summary of the method: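 The screen covered 131 natural compounds against bovine cardiac tissue lysate at 30 µg protein/well in PBS (pH 7.4 lysis buffer with Triton X-100 and NaCl). Test compound for 2 h, then separate class I, IIa or IIb fluorogenic acyl-lysine-AMC substrates for 2 h at 37 °C. Developer (Triton X-100, 3 µM TSA, 0.75 mg/ml trypsin) for 20 min; fluorescence read at 360/460 nm.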

[11] = test system: H9c2 cells; test: Acetyl-H3K9/14 immunoblot of whole cell extract; type: cell-based, rat; conditions: H9c2 myocytes, 50 µM, 2 hours
Summary of the method: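 H9c2 cells were grown in DMEM with 10% FBS and treated at 90% confluence for 2 h with test compound or DMSO, with TSA as positive control. Washed in ice-cold PBS, lysed in PBS pH 7.4 with 0.5% Triton X-100 and 300 mM NaCl plus inhibitors, sonicated and clarified. SDS-PAGE, nitrocellulose, acetyl-H3K9/14 and total H3 antibodies, chemiluminescence; densitometry; ANOVA with Tukey.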

[12] = test system: Class IIb HDAC; test: HDAC activity assay, class IIb substrate, bovine heart tissue lysate; type: biochemical; conditions: 2 hours treatment
Summary of the method: as §1

[13] = target: T4, recombinant HDAC6 (Homo sapiens, UniProt Q9UBN7); test: Recombinant HDAC activity assay; type: biochemical; conditions: 2 h, read-out: % HDAC activity, Class IIb HDACs, 6
T4 sequence (Q9UBN7 1-1215): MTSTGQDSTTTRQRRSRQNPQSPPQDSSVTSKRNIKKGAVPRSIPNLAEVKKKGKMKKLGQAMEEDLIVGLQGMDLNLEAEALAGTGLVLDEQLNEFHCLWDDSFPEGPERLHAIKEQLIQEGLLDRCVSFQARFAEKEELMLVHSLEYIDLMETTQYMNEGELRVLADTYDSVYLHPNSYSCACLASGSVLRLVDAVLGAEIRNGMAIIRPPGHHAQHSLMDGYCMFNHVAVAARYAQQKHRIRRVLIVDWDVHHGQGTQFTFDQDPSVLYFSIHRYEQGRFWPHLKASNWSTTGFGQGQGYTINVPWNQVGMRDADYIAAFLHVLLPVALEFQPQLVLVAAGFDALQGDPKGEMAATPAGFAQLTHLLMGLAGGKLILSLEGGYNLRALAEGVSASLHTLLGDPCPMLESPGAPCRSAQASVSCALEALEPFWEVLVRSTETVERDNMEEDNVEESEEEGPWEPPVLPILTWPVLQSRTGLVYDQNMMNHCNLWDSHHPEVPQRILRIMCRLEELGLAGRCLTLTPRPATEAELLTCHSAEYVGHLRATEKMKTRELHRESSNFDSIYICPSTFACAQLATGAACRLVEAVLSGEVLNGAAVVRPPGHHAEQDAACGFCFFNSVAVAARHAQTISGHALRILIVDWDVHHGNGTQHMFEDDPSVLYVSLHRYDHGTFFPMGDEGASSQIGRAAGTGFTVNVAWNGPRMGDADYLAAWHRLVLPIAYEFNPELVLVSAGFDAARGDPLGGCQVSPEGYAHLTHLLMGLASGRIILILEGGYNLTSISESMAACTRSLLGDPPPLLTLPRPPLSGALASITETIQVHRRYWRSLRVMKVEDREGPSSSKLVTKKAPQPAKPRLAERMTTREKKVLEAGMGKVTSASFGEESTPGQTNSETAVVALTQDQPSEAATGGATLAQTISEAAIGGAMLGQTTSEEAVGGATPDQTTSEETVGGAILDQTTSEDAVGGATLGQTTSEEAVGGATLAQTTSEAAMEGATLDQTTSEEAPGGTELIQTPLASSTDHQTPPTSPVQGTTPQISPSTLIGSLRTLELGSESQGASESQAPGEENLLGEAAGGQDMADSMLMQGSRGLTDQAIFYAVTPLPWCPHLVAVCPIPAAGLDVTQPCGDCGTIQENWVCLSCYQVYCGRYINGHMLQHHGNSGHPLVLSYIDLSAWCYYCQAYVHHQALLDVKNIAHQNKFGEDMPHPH

Sequence of recombinant HDAC2 (Q92769 whole entry): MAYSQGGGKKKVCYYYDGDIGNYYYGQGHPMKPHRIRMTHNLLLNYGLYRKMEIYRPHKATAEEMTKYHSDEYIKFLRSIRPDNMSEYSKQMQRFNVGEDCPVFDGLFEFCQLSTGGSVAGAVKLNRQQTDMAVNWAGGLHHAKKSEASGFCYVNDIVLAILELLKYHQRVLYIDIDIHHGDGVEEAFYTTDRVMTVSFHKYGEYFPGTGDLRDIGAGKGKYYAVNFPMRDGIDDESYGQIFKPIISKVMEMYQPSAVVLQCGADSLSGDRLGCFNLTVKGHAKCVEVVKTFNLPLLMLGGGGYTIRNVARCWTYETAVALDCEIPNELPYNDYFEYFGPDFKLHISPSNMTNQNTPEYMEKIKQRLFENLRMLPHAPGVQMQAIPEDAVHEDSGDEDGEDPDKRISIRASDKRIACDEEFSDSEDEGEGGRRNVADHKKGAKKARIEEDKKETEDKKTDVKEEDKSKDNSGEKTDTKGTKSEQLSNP
Sequence of recombinant HDAC3 (O15379 whole entry): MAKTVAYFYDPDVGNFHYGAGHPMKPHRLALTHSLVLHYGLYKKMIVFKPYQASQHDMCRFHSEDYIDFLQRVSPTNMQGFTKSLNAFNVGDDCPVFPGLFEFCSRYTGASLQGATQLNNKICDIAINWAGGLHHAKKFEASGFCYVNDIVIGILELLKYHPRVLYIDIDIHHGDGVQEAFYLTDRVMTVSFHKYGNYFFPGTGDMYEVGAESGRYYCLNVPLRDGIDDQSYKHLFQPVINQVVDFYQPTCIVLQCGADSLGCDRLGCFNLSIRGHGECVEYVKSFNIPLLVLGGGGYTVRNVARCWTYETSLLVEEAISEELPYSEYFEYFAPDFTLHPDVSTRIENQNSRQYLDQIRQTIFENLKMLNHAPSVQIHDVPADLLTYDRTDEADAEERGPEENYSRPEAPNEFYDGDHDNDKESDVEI
Sequence of recombinant HDAC3 (Q9Y618 395-489 partner limits assumed): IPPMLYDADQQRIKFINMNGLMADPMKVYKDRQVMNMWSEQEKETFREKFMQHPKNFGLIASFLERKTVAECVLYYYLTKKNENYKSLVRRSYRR
Sequence of recombinant HDAC1 (Q13547 whole entry): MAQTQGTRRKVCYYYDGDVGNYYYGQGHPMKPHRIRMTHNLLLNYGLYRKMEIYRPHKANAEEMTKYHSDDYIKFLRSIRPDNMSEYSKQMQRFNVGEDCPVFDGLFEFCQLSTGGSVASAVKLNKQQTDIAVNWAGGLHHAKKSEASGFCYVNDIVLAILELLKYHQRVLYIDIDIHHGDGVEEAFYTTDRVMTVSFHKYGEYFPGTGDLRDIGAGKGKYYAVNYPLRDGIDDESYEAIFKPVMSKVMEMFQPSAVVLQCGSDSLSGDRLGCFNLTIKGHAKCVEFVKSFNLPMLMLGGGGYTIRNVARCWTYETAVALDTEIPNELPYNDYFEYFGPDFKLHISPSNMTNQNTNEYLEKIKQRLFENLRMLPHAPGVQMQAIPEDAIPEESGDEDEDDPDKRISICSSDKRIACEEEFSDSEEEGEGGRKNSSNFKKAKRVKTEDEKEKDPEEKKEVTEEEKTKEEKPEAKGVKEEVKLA
Sequence of recombinant HDAC9 (Q9UKV0 whole entry): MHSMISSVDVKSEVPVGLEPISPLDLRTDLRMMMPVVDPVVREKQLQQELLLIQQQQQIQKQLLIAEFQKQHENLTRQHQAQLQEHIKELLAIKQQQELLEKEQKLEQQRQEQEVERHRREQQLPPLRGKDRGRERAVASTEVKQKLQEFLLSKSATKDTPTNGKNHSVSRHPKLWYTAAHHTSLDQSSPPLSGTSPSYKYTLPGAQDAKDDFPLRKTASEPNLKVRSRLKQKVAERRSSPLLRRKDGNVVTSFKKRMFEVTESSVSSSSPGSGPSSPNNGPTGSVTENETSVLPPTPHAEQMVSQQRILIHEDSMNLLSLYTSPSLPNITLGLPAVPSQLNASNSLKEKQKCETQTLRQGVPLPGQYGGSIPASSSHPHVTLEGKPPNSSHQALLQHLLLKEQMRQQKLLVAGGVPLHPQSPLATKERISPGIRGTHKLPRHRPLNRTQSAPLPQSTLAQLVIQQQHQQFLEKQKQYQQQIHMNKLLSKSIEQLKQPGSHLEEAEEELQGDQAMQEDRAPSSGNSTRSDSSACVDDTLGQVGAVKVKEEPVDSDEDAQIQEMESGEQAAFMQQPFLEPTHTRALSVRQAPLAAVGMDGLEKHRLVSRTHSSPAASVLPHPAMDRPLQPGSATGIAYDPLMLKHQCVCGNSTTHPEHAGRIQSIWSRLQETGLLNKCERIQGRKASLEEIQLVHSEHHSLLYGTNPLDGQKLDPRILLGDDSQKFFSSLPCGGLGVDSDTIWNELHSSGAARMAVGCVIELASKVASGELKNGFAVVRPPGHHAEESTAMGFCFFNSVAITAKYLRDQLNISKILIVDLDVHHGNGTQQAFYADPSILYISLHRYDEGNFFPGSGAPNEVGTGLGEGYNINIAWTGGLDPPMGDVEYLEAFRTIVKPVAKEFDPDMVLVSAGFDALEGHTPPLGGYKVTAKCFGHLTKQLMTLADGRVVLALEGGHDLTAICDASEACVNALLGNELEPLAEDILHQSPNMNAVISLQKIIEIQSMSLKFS
Sequence of recombinant HDAC5 (Q9UQL6 whole entry): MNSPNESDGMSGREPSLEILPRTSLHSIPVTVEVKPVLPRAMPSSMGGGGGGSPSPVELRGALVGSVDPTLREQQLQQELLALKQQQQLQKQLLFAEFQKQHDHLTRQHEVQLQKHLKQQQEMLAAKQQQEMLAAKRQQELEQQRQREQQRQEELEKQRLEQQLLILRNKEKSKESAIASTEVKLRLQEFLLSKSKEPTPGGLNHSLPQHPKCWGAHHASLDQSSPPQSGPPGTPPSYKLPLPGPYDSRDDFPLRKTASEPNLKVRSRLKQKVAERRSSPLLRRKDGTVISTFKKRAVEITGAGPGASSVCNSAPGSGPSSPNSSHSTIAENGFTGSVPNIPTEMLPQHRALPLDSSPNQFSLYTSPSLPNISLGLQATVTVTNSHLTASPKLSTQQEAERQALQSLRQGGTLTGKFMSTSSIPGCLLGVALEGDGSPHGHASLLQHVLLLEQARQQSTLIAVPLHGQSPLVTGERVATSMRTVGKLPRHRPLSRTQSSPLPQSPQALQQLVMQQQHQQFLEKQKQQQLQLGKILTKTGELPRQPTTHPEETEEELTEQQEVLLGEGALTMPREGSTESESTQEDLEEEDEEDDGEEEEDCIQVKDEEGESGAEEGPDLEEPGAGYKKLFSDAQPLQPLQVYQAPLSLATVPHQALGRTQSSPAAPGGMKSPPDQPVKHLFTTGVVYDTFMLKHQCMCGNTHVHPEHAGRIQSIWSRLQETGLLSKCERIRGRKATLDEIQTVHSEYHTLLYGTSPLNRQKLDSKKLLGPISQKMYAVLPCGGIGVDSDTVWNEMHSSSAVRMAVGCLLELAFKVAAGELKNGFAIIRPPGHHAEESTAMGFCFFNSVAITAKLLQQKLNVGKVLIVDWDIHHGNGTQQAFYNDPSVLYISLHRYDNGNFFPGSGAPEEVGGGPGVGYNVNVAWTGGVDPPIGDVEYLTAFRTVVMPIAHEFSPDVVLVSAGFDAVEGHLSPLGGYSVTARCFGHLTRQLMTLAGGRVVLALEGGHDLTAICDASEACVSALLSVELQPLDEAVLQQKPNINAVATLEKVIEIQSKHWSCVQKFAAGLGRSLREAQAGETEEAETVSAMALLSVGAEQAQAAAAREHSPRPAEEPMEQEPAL

SMILES	class I HDAC activity, effect in words [1]	remaining activity at 50 µM [2]	remaining activity at 50 µM [3]	remaining activity at 50 µM [4]	remaining activity at 50 µM [5]	% HDAC activity, Class IIa HDACs, 7 [6]	remaining activity at 50 µM [7]	remaining activity at 50 µM [8]	remaining activity at 50 µM [9]	catalytic HDAC activity across class I, IIa and IIb substrates, effect in words [10]	acetylation of histone 3 on lysine 9/14 (Ac-H3 K9/14) via immunoblot [11]	class IIb HDAC activity, effect in words [12]	remaining activity at 50 µM [13]
O=c1cc(-c2ccc(O)cc2)oc2cc(O)cc(O)c12 [Apigenin]	only inhibit class I HDAC activity	76.4%	90.4%	72.7%	76.5%	-							
Cc1cc2c(C(C)C)c(O)c(O)c(C=O)c2c(O)c1-c1c(C)cc2c(C(C)C)c(O)c(O)c(C=O)c2c1O [Gossypol]		42.6%	15.1%	42.1%	40.7%	-	51.5%	44.5%	42.6%	dose-dependent pan-HDAC inhibition	increased		
Oc1cc2c(cc1O)[C@@H]1c3ccc(O)c(O)c3OC[C@]1(O)C2 [Hematoxylin]						-						targeted class IIb HDACs for inhibition	81.8%
Nc1ccccc1NC(=O)c1ccc(CNc2nccc(-c3cccnc3)n2)cc1 [MGCD, MGCD0103, reference compound]	only inhibited class I HDAC activity												
